Sampled rows, rich in hits. Any-hit rate of the full collection: about 4.5%.
PfM18AAP inh – PfM18AAP enzyme inhibition; recombinant PfM18AAP, H-Glu-NHMec fluorogenic cleavage; inhibition, % at 7.35 µM; 290,000 compounds, 1.2% hits; AID 1822;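 active = inhibition above the campaign mean inhibition over all tested compounds plus 3 SD, cut at about 28% in these data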;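 note: 0% = plate median of test compound wells and 100% = 2 mM ZnCl2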
CHOP inh – inhibitors of CHOP induction in ER stress response. CHO-K1 CHOP-promoter luciferase, tunicamycin-induced, 15-18 h. inhibition, % at 10 µM. 220,000 compounds, 3.8% hits. AID 2732;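 active = compounds that reduced the stress-induced luciferase reporter signal by more than about 70% of percent inhibition, limit read from the data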;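 note: 0% = tunicamycin plus vehicle and 100% = wells without tunicamycin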
HCV NS3 hel inh – HCV NS3 helicase inhibition | NS3 helicase DNA unwinding, Cy5 molecular beacon fluorescence | inhibition, % at 10.9 µM | 290,000 compounds, 0.56% hits | AID 1800;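 active = inhibition above the mean of all tested compounds plus 3 SD, set per campaign, cut at about 35% in these data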;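 note: 0% = DMSO wells and 100% = thioflavine S control wells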
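Assay system – hepatitis C virus NS3 helicase domain fragment enzyme · Buffer or medium – MOPS pH 6.5, MgCl2, DTT, Tween20, BSA · Reagent – Cy5/quencher beacon DNA duplex and ATP to start · Compound – single 10.9 µM dose · Timing – 1 h at 25 °C · Technique – Cy5 beacon fluorescence read at start and 1 h · Measure – % inhibition of unwinding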
CHOP UPR activ – activators of apoptotic arm of unfolded protein response (CHOP); activation, % at 10 µM; CHO-CHOP luciferase reporter, UPR activation, luminescence; percent of tunicamycin response over DMSO baseline; 330,000 compounds, 0.34% hits;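 active = at 10 µM dose, activation of 40% or more, normalized to positive control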;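 note: 100% = tunicamycin at 10 µg/mL and 0% = DMSO alone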
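Dosing – one dose, 10 µM in 0.5% DMSO · System – CHO-CHOP cells, stable luciferase reporter of PERK-eIF2a-CHOP signalling · Input – 500 cells/well · Control set – tunicamycin 10 µg/mL final as positive, DMSO-only wells as negative · Timing – 6 h compound treatment, 37 °C · Measure – % activation vs tunicamycin · Technique – luminescence read with Steady-Glo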
p97 ATPase inh – blocks human p97 ATPase activity. AID 1481. P55072. inhibition, % at 8 µM. 220,000 compounds, 0.42% hits. recombinant p97 ATPase, Kinase-Glo ATP luminescence, 3 h; in the data active = inhibition above about 15%;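 note: 0% = DMSO vehicle and 100% = wells lacking enzyme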
Target sequence (P55072 whole entry, looked up): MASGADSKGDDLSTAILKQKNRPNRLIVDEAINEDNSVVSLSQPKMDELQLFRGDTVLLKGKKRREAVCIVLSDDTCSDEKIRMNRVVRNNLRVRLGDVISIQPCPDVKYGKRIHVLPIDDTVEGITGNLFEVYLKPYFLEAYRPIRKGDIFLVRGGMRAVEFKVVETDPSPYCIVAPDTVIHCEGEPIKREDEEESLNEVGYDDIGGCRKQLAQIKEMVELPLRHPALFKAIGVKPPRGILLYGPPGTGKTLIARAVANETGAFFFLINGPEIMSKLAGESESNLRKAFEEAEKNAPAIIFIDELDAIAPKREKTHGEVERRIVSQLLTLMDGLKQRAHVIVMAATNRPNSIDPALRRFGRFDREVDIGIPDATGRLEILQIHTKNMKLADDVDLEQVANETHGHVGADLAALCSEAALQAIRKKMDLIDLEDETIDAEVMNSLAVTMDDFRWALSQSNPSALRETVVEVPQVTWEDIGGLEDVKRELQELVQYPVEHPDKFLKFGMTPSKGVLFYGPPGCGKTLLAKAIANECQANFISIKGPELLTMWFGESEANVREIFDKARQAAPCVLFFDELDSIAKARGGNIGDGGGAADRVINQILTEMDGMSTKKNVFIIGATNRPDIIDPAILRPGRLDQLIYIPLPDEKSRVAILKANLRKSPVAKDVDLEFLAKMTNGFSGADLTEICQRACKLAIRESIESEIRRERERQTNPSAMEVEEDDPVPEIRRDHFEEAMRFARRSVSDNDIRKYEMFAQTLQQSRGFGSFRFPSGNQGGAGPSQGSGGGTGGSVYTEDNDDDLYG
XBP1 UPR activ – activators of adaptive arm of unfolded protein response (XBP1). CHO-XBP1 luciferase reporter, IRE1-XBP1 UPR activation, luminescence; percent of tunicamycin response, DMSO as zero. activation, % at 20 µM. 330,000 compounds, 0.33% hits. AID 463104;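 active = versus positive control, 20 µM dose yields 30% or more activation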;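 note: 100% = tunicamycin at 10 µg/mL and 0% = DMSO only wells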
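Material: CHO cell line with stable XBP1 luciferase reporter; schedule: 16-18 h cell attachment at 37 °C, then 6 h compound exposure; signal: glow luminescence from Steady-Glo reagent; medium: serum-containing F12 medium, 10% FBS; benchmarks: tunicamycin 10 µg/mL and vehicle-only wells; read-out: percent activation relative to tunicamycin reference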
UPR CHOP confirm – confirmation of apoptotic unfolded protein response (CHOP) activators | shares compounds with CHOP UPR activ | CHO-CHOP cells, CHOP-luciferase reporter luminescence; percent of tunicamycin response, DMSO as zero | activation, % at 10 µM | 1,000 compounds, 64% hits; in the data active = activation above about 33%;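 note: 0% = DMSO wells and 100% = tunicamycin 10 µg/mL wells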
* = called active by the depositor; x = not tested or not shown.

SMILES	PfM18AAP inh	CHOP inh	HCV NS3 hel inh	CHOP UPR activ	p97 ATPase inh	XBP1 UPR activ	UPR CHOP confirm
Cc1cccc(CS(=O)(=O)c2ncc(Cl)c(C(=O)Nc3nnc(C(C)C)s3)n2)c1	-12.0	x	5.7	105.2*	x	-7.3	25.1
O=C(CCl)Nc1cccc(S(=O)(=O)NC2=NCCCCC2)c1	x	x	x	166.8*	x	19.6	81.3*
Cc1cc(C)cc(NC(=O)NN2C(C)CCCC2C)c1 (centres undefined)	4.8	17.9	-17.7	-0.6	-4.5	-2.0	x
COc1ccc(C(=O)C(CN2CCCC2)c2ccccc2)cc1 (centres undefined)	-6.3	-53.9	-11.1	65.6*	1.6	1.4	38.5*
COc1cc(C(=O)Sc2ccc(Cl)cc2)cc(OC)c1OC	-12.0	61.5	-2.7	54.6*	1.0	21.3	72.8*
COc1cc(Cl)c(C)cc1NC(=O)CN1C(=O)C2CC=CCC2C1=O (centres undefined)	x	x	x	3.0	x	-1.8	x
Cc1ccccc1/C=C/C(=O)c1ccc([N+](=O)[O-])o1	x	x	x	111.8*	x	0.4	68.2*
CCOC(=O)C1CCN(c2nc(C)cc(C)c2C#N)CC1	-3.0	-2.8	8.9	-0.3	-3.4	-0.2	x
CC1=NN(S(=O)(=O)c2ccc(Cl)cc2Cl)C(=O)c2ccccc2O1	1.3	11.3	-0.9	1.2	0.5	-1.6	x
Cc1nc2ccccc2n1Cc1ccc(Cl)cc1	2.2	x	-16.3	4.6	x	-6.5	x
Cc1ccc(N=C2C(=S)N(c3ccc(C)cc3)C(=N)N2/N=C/c2ccc(Cl)cc2)cc1	0.4	49.8	0.9	56.5*	-4.6	7.3	17.2
CCc1cc2c(=O)[nH]c(-c3ccccn3)nc2s1	3.9	47.4	-1.1	289.7*	3.0	11.4	246.7*
CNC[C@@H](Cc1ccccc1)NC[C@@H](CC1CCCCC1)NCCCc1ccccc1	5.2	x	-81.1	73.5*	x	1.9	34.0*
CCc1ccc(NC2=CC(=O)C(=O)c3ccccc32)cc1	x	x	x	62.3*	x	13.4	19.6
O=[N+]([O-])c1ccc2nc(Cl)nc(-c3ccccc3)c2c1	7.5	x	1.5	105.9*	x	16.4	87.1*
CC(C)c1nnc(NC(=O)c2nc(S(=O)(=O)Cc3ccc(F)cc3)ncc2Cl)s1	-10.0	x	13.2	80.4*	x	-10.0	7.0
O=C(c1cccs1)N(C(=O)c1cccs1)c1ccc(Br)cn1	14.3	41.3	-6.0	98.0*	-7.6	85.8*	59.0*
O=S(=O)(Nc1nccs1)c1ccc(NS(=O)(=O)c2c(F)cc(F)c(Cl)c2F)cc1	x	x	x	0.1	x	-0.5	x
COC(=O)C1=C(N)Oc2cc(C)n(C)c(=O)c2C1c1ccc(Cl)c(Cl)c1 (centres undefined)	-9.6	34.1	1.2	-0.6	3.8	-1.0	x
O=C(/C=C/c1cccnc1)c1ccc(NC(=O)c2cccc(Br)c2)cc1	9.0	-46.7	-4.4	91.3*	3.5	9.7	196.8*
CCCOc1ccc(-c2nnc(-c3ccco3)o2)cc1	-9.2	15.2	-1.7	-4.8	1.0	-5.8	x
Oc1ccc2ccccc2c1CNc1ccccn1	-3.7	x	4.4	0.7	x	-2.5	x
CSc1ccc(Cl)c(C(=O)Nc2ccc(Cl)cn2)c1	-12.1	9.3	3.5	-1.1	-3.2	1.9	x
C=CCOC(=O)c1sc(NC(=O)c2ccc(OC)cc2)nc1C	-14.9	27.0	-4.5	43.2*	-1.2	4.8	0.3
Cc1c(C#N)c(NC(=O)CCl)n(Cc2ccc(F)cc2)c1C	4.8	-91.6	3.0	65.2*	-0.9	-0.2	73.6*
SMILES	PfM18AAP inh	CHOP inh	HCV NS3 hel inh	CHOP UPR activ	p97 ATPase inh	XBP1 UPR activ	UPR CHOP confirm
Cc1ccc(CN(C)C(=O)C2CCC(=O)N(CC3CCCCC3)C2)o1 (centres undefined)	-11.6	x	-0.4	-0.4	x	-2.1	x
CC1CCN(c2nc(-c3ccncc3)nc3ccccc23)CC1	-1.2	12.9	-10.6	0.4	1.6	3.3	x
O=C(NC1CCCC1)C(c1ccc(Cl)cc1)N(Cc1ccc(F)cc1)C(=O)CCl (centres undefined)	5.3	46.5	4.5	112.6*	-4.0	8.1	87.7*
O=C(CC(=O)Nc1ccc(Br)cc1)Nc1ccc(Br)cc1	-2.5	x	13.0	-0.3	x	-1.6	x
COc1ccc(/C=C/C(=O)Oc2ccc(C)cc2)cc1	2.2	x	-4.9	42.7*	x	28.7	39.6*
Cc1ccc(CS(=O)(=O)c2ncc(Cl)c(C(=O)Nc3nnc(C(C)C)s3)n2)cc1	-21.4	x	-0.5	91.5*	x	-6.7	38.1*
CCN(C[C@H]1N[C@@](Cc2ccccc2)(C(=O)OC)[C@H]2C(=O)N(C)C(=O)[C@@H]12)C(=O)Nc1ccccc1	x	x	x	0.9	x	0.0	x
CN=C(NC(=O)Nc1c(C)cccc1C)NC(=O)Nc1c(C)cccc1C	-2.7	15.4	4.6	-1.6	6.2	-1.2	x
C=CCn1c(SCC(=O)NCCO)nc2sc(C)c(C)c2c1=O	-0.5	-5.4	-4.9	2.5	1.6	1.0	x
Cc1cccc(C)c1NC(=O)CSc1nc2[nH]c(=O)cc(O)c2s1	x	x	x	1.0	x	-1.5	x
Cc1[nH]c2c(C)cccc2c1CCNC(=O)c1ccc2c(c1[N+](=O)[O-])C(=O)c1ccccc1C2=O	0.2	-0.7	-4.5	47.7*	14.6*	2.0	39.9*
CC1CCCCC1NC(=O)NC(=O)CCl (centres undefined)	4.8	-75.2	-8.7	42.1*	0.4	-1.6	6.6
Clc1ccc(-n2ncc3c(NCc4ccco4)ncnc32)cc1	5.7	57.8	2.4	-0.2	-4.8	5.6	x
O=C(Oc1ccccc1/C=C\C(=O)c1cc2ccccc2o1)c1ccccc1	17.7	-36.6	7.3	73.1*	-2.6	27.4	243.9*
CCOC(=O)Cn1c2ccc(OC)cc2c2nc3ccccc3nc21	1.7	35.4	8.2	-1.3	-3.7	1.4	x
Cc1ccc(CS(=O)(=O)c2ncc(Cl)c(C(=O)Nc3ccc(OC(F)F)cc3)n2)cc1	-46.1	x	-5.8	165.6*	x	-8.6	34.5*
C/C(=N\NC(=O)c1cc2ccccc2cc1O)c1ccccn1	7.6	x	12.3	245.0*	x	-0.4	291.9*
Cc1nc(CSc2nsc(/C=C/N(C)C)c2C#N)cs1	1.1	23.9	33.5	x	4.0	x	x
Cc1cccc(OCCN2CSC(=S)N(C)C2)c1	-28.0	-68.5	22.0	58.8*	-7.6	5.8	35.4*
COc1cccc(CNC(=O)c2ccc(CS(=O)Cc3ccc(C)cc3)o2)c1 (centres undefined)	8.3	x	19.4	-0.6	x	-5.5	x
FC(F)(F)C1=Nc2cccc3cccc(c23)N1	x	x	x	62.2*	x	-0.5	26.7
CNC[C@@H](CC1CCCCC1)NC[C@H](CC(C)C)NCCc1cccc(C(F)(F)F)c1	0.8	x	-89.9	83.4*	x	-5.1	33.2*
